Assay [1] has as its system L1210. Description: Compound (1 x 10e-4 M) was evaluated in vitro for its ability to inhibit the growth of the murine leukemia L1210; Inactive until maximum tested concentration of 1xe-4 M. In kind it is functional, cell-based. The following applies: Mus musculus.
For assay [2], the system named is P388. Put plainly: Compound (1 x 10e-4 M) was evaluated in vitro for its ability to inhibit the growth of the murine leukemia P388; Inactive until maximum tested concentration of 1xe-4 M. In kind it is functional, cell-based. The following applies: Mus musculus.
The species named for assay [3] is Homo sapiens. Description: Compound (1 x 10e-4 M) was evaluated in vitro for its ability to inhibit the growth of the human epidermoid carcinoma KB; Inactive until maximum tested concentration of 1xe-4 M. In kind it is functional.
In assay [4] the test system is HL-60. Description: Compound (1 x 10e-4 M) was evaluated in vitro for its ability to inhibit the growth of the human promyelocytic leukemia HL-60; Inactive until maximum tested concentration of 1xe-4 M. Type of assay: functional, cell-based.
The species named for assay [5] is Homo sapiens. Put plainly: Compound (1 x 10e-4 M) was evaluated in vitro for its ability to inhibit the growth of the human epidermoid carcinoma KB. In kind it is functional. The method in brief:
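KB cells in exponential growth, in RPMI-1640 with antibiotics, 3 mM glutamine, 10 mM HEPES and 5% heat-inactivated newborn calf serum. Seeded at 5 × 10³ cells/well and exposed in quadruplicate to compound (DMSO ≤0.5% final), up to a maximum of 1×10^-4 M, for 48 h at 37 °C. [¹²⁵I]-5-iodo-2'-deoxyuridine plus 5-fluoro-2'-deoxyuridine then added for 18 h. Cells trypsin/EDTA-detached, filter-harvested and γ-counted. Inhibition expressed as % of control incorporation.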

The source made the active and inactive calls. The calls are words filed in the database; no cut-off is given here.

In the case of `Nc1nc(Cl)cc2c1ccn2[C@@H]1O[C@H](CO)[C@@H](O)[C@H]1O`, the ID50 result in assay [1], in assay [2], in assay [3] and in assay [4] was “Inactive until maximum tested concentration of 1xe-4 M” throughout.

With `Nc1nccc2c1ccn2[C@H]1C[C@H](O)[C@@H](CO)O1`, the ID50 result in assay [1], in assay [2], in assay [3] and in assay [4] was “Inactive until maximum tested concentration of 1xe-4 M” in each case.

With `Nc1nc(Cl)cc2c1ccn2[C@H]1C[C@H](O)[C@@H](CO)O1`, the ID50 entry in assay [1], in assay [2], in assay [3] and in assay [4] was “Inactive until maximum tested concentration of 1xe-4 M” each time.

With `Nc1ncnc2c1ccn2[C@@H]1O[C@H](CO)[C@@H](O)[C@H]1O`, in assay [5], the ID50 was found to be 52 nM.

For `Nc1nccc2c1ccn2[C@@H]1O[C@H](CO)[C@@H](O)[C@H]1O`, the ID50 entry in assay [1], in assay [2], in assay [3] and in assay [4] was “Inactive until maximum tested concentration of 1xe-4 M” each time.
